Assay results published in article PMC3466776 (Biochemistry, 2012).

Tests used:
[1] = read-out: Kd for Ca^2+; cited from earlier work
[2] = molecular target: CaMWT (Rattus norvegicus, UniProt P0DP29); assay: Stopped-flow Ca^2+ dissociation kinetics of CaMWT; assay type: binding; details: for number of Ca^2+ ions released, phase 1, CaMWT / number of Ca^2+ ions released, phase 2, CaMWT: 0.03 relative amplitude = one Ca^2+ ion; for amplitude 1 (relative quin-2 fluorescence change), CaMWT: as koff1, CaMWT; for amplitude 1 (relative quin-2 fluorescence change), CaMWT / amplitude 2 (relative quin-2 fluorescence change), CaMWT: mean ± SD of 3-8 experiments; for amplitude 2 (relative quin-2 fluorescence change), CaMWT: as koff2, CaMWT
How it was run: (§1)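 Rat His-CaM (2 μM) with 20 μM CaCl2, alone or with 2 μM synthetic AC1 or AC8 CaMBD peptide, is mixed 1:1 with 150 μM quin-2. These are pre-mix concentrations. Buffer is 20 mM MOPS pH 7.4, 100 mM KCl, 1 mM MgCl2, at 22 °C. Quin-2 fluorescence is read with excitation at 334 nm and a 405 nm cutoff filter. Five to eight runs are averaged and fit single- or double-exponentially. A relative amplitude of 0.03 equals one Ca2+. Values are mean ± SD of ≥3 averages.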

[3] = molecular target: CaM34 (Rattus norvegicus, UniProt P0DP29, D130A/D94A); assay: Stopped-flow Ca^2+ dissociation kinetics of CaM34; assay type: binding; details: mean ± SD of 3-8 experiments; for amplitude 2 (relative quin-2 fluorescence change), CaM34: as koff2, CaM34, 22 °C
How it was run: as §1

[4] = molecular target: CaM12 (Rattus norvegicus, UniProt P0DP29, D21A/D57A); assay: Stopped-flow Ca^2+ dissociation kinetics of CaM12; assay type: binding; details: for amplitude 1 (relative quin-2 fluorescence change), CaM12: as koff1, CaM12, 22 °C; for amplitude 1 (relative quin-2 fluorescence change), CaM12 / amplitude 2 (relative quin-2 fluorescence change), CaM12: mean ± SD of 3-8 experiments; for amplitude 2 (relative quin-2 fluorescence change), CaM12: as koff2, CaM12, 22 °C
How it was run: as §1

[5] = CaM12 with peptide, single-exponential fit, 22 °C, n = 3

| number of Ca^2+ ions released, phase 1, CaMWT ([2]; 22 °C) | number of Ca^2+ ions released, phase 2, CaMWT ([2]; 22 °C) | total Ca^2+ released in measurable phases, CaMWT ([2]; CaMWT with peptide, 22 °C) | amplitude 1 (relative quin-2 fluorescence change), CaMWT ([2]; 22 °C) | amplitude 2 (relative quin-2 fluorescence change), CaMWT ([2]; 22 °C) | amplitude 2 (relative quin-2 fluorescence change), CaM34 [3] | amplitude 1 (relative quin-2 fluorescence change), CaM12 [4] | amplitude 2 (relative quin-2 fluorescence change), CaM12 [4] | total relative amplitude, CaMWT ([2]; CaMWT with peptide, 22 °C) | reduction of Ca^2+ dissociation speed, C-lobe ([2]; if slower release from both lobes, C-lobe) [fold] | reduction of Ca^2+ dissociation speed, N-lobe ([2]; if slower release from both lobes, N-lobe) [fold] | amplitude 1 (relative quin-2 fluorescence change), CaM34 ([3]; as koff1, CaM34, 22 °C) | amplitude, single-exponential fit, CaM12 [4, 5] | rate constant, single-exponential fit, CaM12 [4, 5] [s^–1] | Compound | Kd [1] [nM] |
| --- | --- | --- | --- | --- | --- | --- | --- | --- | --- | --- | --- | --- | --- | --- | --- |
| – | – | – | – | – | – | – | – | – | – | – | – | – | – | COc1cc(N(CC(=O)O)CC(=O)O)c2nc(COc3cc(C)ccc3N(CC(=O)O)CC(=O)O)ccc2c1 [quin-2] | ~60 |
| 1 | 1 | 2 mol | 0.029 ± 0.008 | 0.027 ± 0.007 | 0.027 ± 0.004 | 0.017 ± 0.002 | 0.022 ± 0.06 | – | – | – | – | – | – | GSRPQRLLWQTAVRHITEQRFIHGH [AC8-Nt] | – |
| 2 | 1 | 3 mol | 0.053 ± 0.001 | 0.024 ± 0.006 | 0.032 ± 0.007 | 0.022 ± 0.010 | 0.012 ± 0.003 | – | – | – | – | – | – | IKPAKRMKFKTVCYLLVQLMHCRKMFKA [AC1-C1b] | – |
| 2 | 2 | four | 0.054 ± 0.006 | 0.053 ± 0.010 | – | 0.043 ± 0.007 | 0.021 ± 0.001 | ~0.12 | 5 | > 60 | 0.049 ± 0.006 | 0.054 ± 0.004 | 7.0 ± 1.3 | YSLAAVVLGLVQSLNRQRQKQLLNE [AC8-C2b] | – |
